Experimental data reported in paper PMC6585766 (Clinical Pharmacology in Drug Development, 2018).
Entries after “also recorded” stand apart in the source; their conditions may differ. Like-named read-outs stand apart in the source and are kept apart here.

Experiments:
[1] = administered during the period of organogenesis; no reference given; cited from earlier work
[2] = heavy smokers (approximately 25 cigarettes per day); ref data on file; cited from earlier work
Safety assessment = assay type: in vivo, human; details: single oral 4-mg dose
In short: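 Open-label, multicentre study in male subjects (healthy, mild, moderate or severe hepatic impairment) given a single oral 4-mg dose. Adverse events were recorded from consent through a follow-up telephone call 7 ± 1 days after dosing, plus any reported within 28 days. Physical exams, vital signs, 12-lead ECGs and clinical laboratory tests were also done. TEAEs were tabulated by system organ class and preferred term, each subject counted once per event.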

[3] = patients with relapsed and refractory multiple myeloma; cited from earlier work
[4] = human, cited from earlier work
[5] = fed vs fasted; ref data on file; cited from earlier work
[6] = cited from earlier work
[7] = assay type: in vivo, human; details: for AUC / AUC(0-inf) / Cmax / half-life / Tmax: human, plasma, po, 4 mg; for AUC / AUC(0-inf) / Cmax / Tmax / CL/F / AUC0‐t, Ratio (%) of Geometric Mean (Impaired vs Healthy) / AUC, Ratio (%) of Geometric Mean (Impaired vs Healthy) / Cmax, Ratio (%) of Geometric Mean (Impaired vs Healthy) / tmax, Median Difference (Impaired– Healthy): single oral 4-mg dose; for AUC(0-inf): AUC (time 0 extrapolated to infinity); for half-life: t1/2, single oral 4-mg dose; for AUC0‐t, Ratio (%) of Geometric Mean (Impaired vs Healthy) / AUC, Ratio (%) of Geometric Mean (Impaired vs Healthy) / Cmax, Ratio (%) of Geometric Mean (Impaired vs Healthy): ANOVA; for tmax, Median Difference (Impaired– Healthy): nonparametric method
In short: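 Male subjects (8 per group: healthy, mild, moderate, severe hepatic impairment) received a single oral 4-mg dose. Water was withheld from 60 min pre-dose to 2 h post-dose, food until at least 4 h post-dose, and CYP1A2/CYP3A modulators from 14 days prior. Plasma was sampled pre-dose to 48 h and assayed by validated LC-MS/MS. Noncompartmental parameters used actual sampling times. ANOVA (group as fixed effect) gave geometric mean ratios with 90% CI versus matched healthy subjects.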

[8] = severe hepatic impairment group, 1 subject
[9] = group 1 healthy subjects, n = 8, arithmetic mean (SD)
[10] = group 2 severe hepatic impairment, n = 8, arithmetic mean (SD)
[11] = group 3 moderate hepatic impairment, n = 8, arithmetic mean (SD)
[12] = group 4 mild hepatic impairment, n = 8, arithmetic mean (SD)

Structure (SMILES): Nc1cccc2c1C(=O)N(C1CCC(=O)NC1=O)C2=O (centres unmarked) [Pomalidomide]
- teratogenicity [1]: teratogenic
- AUC lower in heavy smokers than in nonsmokers [2]: 30%
- Cmax higher in heavy smokers than in nonsmokers [2]: 14.4%
- total number of TEAEs (Safety assessment; all 32 subjects): 8
- clinically significant clinical laboratory, vital sign, or ECG results (Safety assessment; all subjects): No subject had a clinical laboratory, vital sign, or ECG result that was considered clinically significant or reported as a TEAE
- deaths, SAEs, TEAEs leading to discontinuation (Safety assessment; all subjects): No deaths, SAEs, or TEAEs leading to discontinuation were reported; also recorded: No deaths or other SAEs were reported and no subjects were discontinued; also recorded: no deaths and no subject discontinued due to a TEAE
- severity of TEAEs (Safety assessment; all subjects): All TEAEs were mild in severity except for 1 subject in the moderate hepatic impairment group with the moderate TEAE of bronchitis
- TEAEs reported (Safety assessment; healthy subjects): No TEAEs
- safety and tolerability (Safety assessment; healthy subjects and subjects with severe, moderate, or mild hepatic impairment): safe and well tolerated
- subjects reporting at least 1 TEAE related to pomalidomide (Safety assessment; mild hepatic impairment group, 2 subjects): 25.0%
- subjects reporting TEAEs (Safety assessment; mild hepatic impairment group, 4 subjects): 50.0%
- subjects reporting TEAEs (Safety assessment; moderate hepatic impairment group, 1 subject): 12.5%
- subjects reporting at least 1 TEAE related to pomalidomide (Safety assessment; overall, 3 subjects (diarrhea, nausea, headache, flushing)): 9.4%
- subjects reporting TEAEs (Safety assessment; overall, 6 of 32 subjects): 18.8%
- subjects reporting TEAEs (Safety assessment; [8]): 12.5%
- subjects reporting at least 1 TEAE related to pomalidomide (Safety assessment; [8]): 12.5%
- nonrenal routes as share of pomalidomide total body clearance [3]: approximately 70%
- clearance pathway: CYP–mediated hydroxylation with subsequent glucuronidation [4]: 43 % of the dose
- unchanged pomalidomide in urine [4]: 2.2 % of the dose
- total [14C]‐radioactivity recovered in feces ([4]; oral): 15.5%
- total [14C]‐radioactivity recovered in urine ([4]; oral): 72.8%
- recovery of total [14C]‐radioactivity ([4]; oral, urine plus feces): approximately 88 % of the administered dose
- unchanged pomalidomide in feces ([4]; samples collected during the 96‐hour postdose period): 7.7 % of the dose
- clearance pathway: excretion of unchanged drug ([4]; share of the dose): 10%
- clearance pathway: glutarimide ring hydrolysis ([4]; share of the dose): 25%
- decrease of AUC by food [5]: 8%
- effect on exposure of pomalidomide ([6]; co‐administration of a strong CYP1A2 inhibitor in the presence of a strong CYP3A inhibitor): approximately doubled
- effect on exposure to pomalidomide ([6]; co‐administration of a strong CYP3A inhibitor or inducer or a P‐glycoprotein inhibitor): no clinically relevant effect
- AUC ([7]; AUC0‐t, Geometric Mean, healthy, N = 8): 481 ng·h/mL
- AUC ([7]; AUC0‐t, Geometric Mean, mild hepatic impairment, N = 8): 693 ng·h/mL
- AUC ([7]; AUC0‐t, Geometric Mean, moderate hepatic impairment, N = 8): 725 ng·h/mL
- AUC ([7]; AUC0‐t, Geometric Mean, severe hepatic impairment, N = 8): 762 ng·h/mL
- AUC ([7]; AUC0‐t, group 1 healthy subjects, n = 8, arithmetic mean (SD)): 493 ng·h/mL
- AUC ([7]; AUC0‐t, group 2 severe hepatic impairment, n = 8, arithmetic mean (SD)): 822 ng·h/mL
- AUC ([7]; AUC0‐t, group 3 moderate hepatic impairment, n = 8, arithmetic mean (SD)): 764 ng·h/mL
- AUC ([7]; AUC0‐t, group 4 mild hepatic impairment, n = 8, arithmetic mean (SD)): 728 ng·h/mL
- AUC(0-inf) [7, 9]: 498 ng·h/mL
- AUC(0-inf) [7, 10]: 908 ng·h/mL
- AUC(0-inf) [7, 11]: 810 ng·h/mL
- AUC(0-inf) [7, 12]: 787 ng·h/mL
- AUC ([7]; AUC, Geometric Mean, healthy, N = 8): 486 ng·h/mL
- AUC ([7]; AUC, Geometric Mean, mild hepatic impairment, N = 8): 734 ng·h/mL
- AUC ([7]; AUC, Geometric Mean, moderate hepatic impairment, N = 8): 764 ng·h/mL
- AUC ([7]; AUC, Geometric Mean, severe hepatic impairment, N = 8): 833 ng·h/mL
- Cmax ([7]; Geometric Mean, healthy, N = 8): 59.2 ng/mL
- Cmax ([7]; Geometric Mean, mild hepatic impairment, N = 8): 55.8 ng/mL
- Cmax ([7]; Geometric Mean, moderate hepatic impairment, N = 8): 56.2 ng/mL
- Cmax ([7]; Geometric Mean, severe hepatic impairment, N = 8): 44.9 ng/mL
- Cmax [7, 10]: 49.1 ng/mL
- Cmax [7, 12]: 56.2 ng/mL
- half-life [7, 10]: 12.7 h
- half-life [7, 11]: 10.1 h
- half-life [7, 12]: 10.3 h
- Tmax ([7]; Geometric Mean, healthy, N = 8, Table 4): 1.5 h
- Tmax ([7]; Geometric Mean, mild hepatic impairment, N = 8, Table 4): 2.25 h
- Tmax ([7]; Geometric Mean, moderate hepatic impairment, N = 8, Table 4): 2.38 h
- Tmax ([7]; Geometric Mean, severe hepatic impairment, N = 8, Table 4): 2.5 h
- Tmax ([7]; group 1 healthy subjects, n = 8, median (min, max)): 1.5 h
- Tmax ([7]; group 2 severe hepatic impairment, n = 8, median (min, max)): 2.5 h
- Tmax ([7]; group 3 moderate hepatic impairment, n = 8, median (min, max)): 2.25 h
- Tmax ([7]; group 4 mild hepatic impairment, n = 8, median (min, max)): 2 h
- increase of pomalidomide exposure ([7]; mild hepatic impairment vs healthy): approximately 50%
- increase of pomalidomide exposure ([7]; moderate hepatic impairment vs healthy): approximately 60%
- increase of pomalidomide exposure ([7]; severe hepatic impairment vs healthy): approximately 70%
- CL/F [7, 9]: 8.4 (1.9) L/h
- CL/F [7, 10]: 5.4 (3.3) L/h
- CL/F [7, 11]: 5.6 (2.6) L/h
- CL/F [7, 12]: 5.8 (2.2) L/h
- AUC0‐t, Ratio (%) of Geometric Mean (Impaired vs Healthy) ([7]; mild vs healthy): 143.9%
- AUC, Ratio (%) of Geometric Mean (Impaired vs Healthy) ([7]; mild vs healthy): 151.2%
- Cmax, Ratio (%) of Geometric Mean (Impaired vs Healthy) ([7]; mild vs healthy): 94.2%
- tmax, Median Difference (Impaired– Healthy) ([7]; mild vs healthy): 1.0 h
- AUC0‐t, Ratio (%) of Geometric Mean (Impaired vs Healthy) ([7]; moderate vs healthy): 150.6%
- AUC, Ratio (%) of Geometric Mean (Impaired vs Healthy) ([7]; moderate vs healthy): 157.5%
- Cmax, Ratio (%) of Geometric Mean (Impaired vs Healthy) ([7]; moderate vs healthy): 94.8%
- tmax, Median Difference (Impaired– Healthy) ([7]; moderate vs healthy): 1.0 h
- AUC0‐t, Ratio (%) of Geometric Mean (Impaired vs Healthy) ([7]; severe vs healthy): 158.4%
- AUC, Ratio (%) of Geometric Mean (Impaired vs Healthy) ([7]; severe vs healthy): 171.5%
- Cmax, Ratio (%) of Geometric Mean (Impaired vs Healthy) ([7]; severe vs healthy): 75.8%
- tmax, Median Difference (Impaired– Healthy) ([7]; severe vs healthy): 0.75 h
